Source: ChEMBL document CHEMBL5705906 (Nat Commun, 2017)
Activity calls are given as the source filed them. The rule behind the calls is not given here.

Columns and labels:
BaF3 [1] = experiment: Inhibition of EGFR-T790M/del19 mutant in mouse BaF3 cells assessed as inhibition of EGFR phosphorylation at 10 to 1000 nM incubated for 6 hrs by Western blotting analysis; format: cell-based; details: dose 10-1000 nM
Summary of the method: (§1)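 Ba/F3 cells carrying the stated EGFR mutant were made IL-3-independent after 1 week of 7 µM blasticidin selection. They were grown in low-glucose DMEM with 10% FBS and exposed to inhibitor for 6 h. Cells were washed in cold PBS, lysed in SDS buffer (100 mM Tris, 1% SDS, 10% glycerol) and boiled 5 min. Protein was measured by BCA, run on SDS-PAGE, transferred to PVDF, blocked in 5% BSA or milk/TBS-T, and immunoblotted.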

A549 [2] = experiment: Anticancer activity against human A549 cells assessed as reduction in cell viability at IC50 concentration incubated for 72 hrs by CellTiter-Glo assay; format: functional, cell-based
Summary of the method: (§2)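 Three-day CellTiter-Glo viability assay. Cells exposed to compound across a 10-dose range of 0.3 nM to 10 µM for 72 h. IC50 from nonlinear sigmoidal dose-response fit.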

PC-9 [3] = experiment: Anti-tumor activity against EGFR T790M/del19 mutant expressing gefitinib-resistant human PC-9 cells xenografted in Balb-c nu/nu mouse assessed as growth inhibition at 75 mg/kg, po administered for 42 days and measured for 3 times per week in presence of cetuximab; format: functional, organism-based; details: time 42.0 day
A549 [4] = experiment: Anticancer activity against KRAS-mutated human A549 cells assessed as reduction in cell viability at 1 to 10000 nM incubated for 72 hrs by CellTiter-Glo assay; format: functional, cell-based; details: dose 1-10000 nM
NCI-H460 [5] = experiment: Anticancer activity against human NCI-H460 cells assessed as reduction in cell viability at IC50 concentration incubated for 72 hrs by CellTiter-Glo assay; format: functional, cell-based; summary of the method: as §2
[6] = test system: Epidermal growth factor receptor (Homo sapiens), P00533 [UNDEFINED MUTATION]; details: PC-9, dose 500.0 nM, time 48.0 hrs
BaF3 [7] = format: cell-based; details: Mus musculus, dose 10-1000 nM, time 6.0 hrs
BaF3 [8] = details: Mus musculus, dose 30-1000 nM, time 6.0 hrs
[9] = test system: Epidermal growth factor receptor (Homo sapiens), P00533 [UNDEFINED MUTATION]; details: MGH121, dose 500.0 nM, time 6-48 hrs, TDE = time-dependent effect
[10] = test system: Epidermal growth factor receptor (Homo sapiens), P00533 [UNDEFINED MUTATION]; details: PC-9, dose 500.0 nM, time 6-48 hrs, TDE = time-dependent effect
BaF3 [11] = details: Mus musculus, dose 10-1000 nM, time 6.0 hrs
BaF3 [12] = experiment: Inhibition of EGFR-C797S/T790M/del19 mutant in mouse BaF3 cells assessed as reduction in S6 phosphorylation incubated for 6 hrs by Western blotting analysis; format: cell-based; summary of the method: as §1
PC-9 [13] = details: Homo sapiens, dose 75.0 mg/kg, route po, time 15.0 day
BaF3 [14] = details: Mus musculus, dose 30-1000 nM, time 6.0 hrs; remark: listed apart in the source
[15] = test system: Epidermal growth factor receptor (Homo sapiens), P00533 [UNDEFINED MUTATION]; details: PC-9, dose 10-1000 nM
PC-9 [16] = experiment: Anti-tumor activity against human PC-9 cells expressing EGFR-C797S/T790M/del19 mutant xenografted in Balb-c nu/nu mouse assessed as prolonged survival at 75 mg/kg, po administered for 60 days and measured twice weekly in presence of panitumumab; format: functional, organism-based; details: time 60.0 day
Summary of the method: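 PC9 EGFR-C797S/T790M/del19 xenografts in Balb-c nu/nu mice, randomized at ~200 mm³. […] Tumour volume 0.5×length×width² measured twice weekly. Survival by Kaplan-Meier. N = 6. Mann-Whitney U test at days 16 and 23.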

PC-9 [17] = experiment: Inhibition of EGFR T790M/del19 mutant in human PC-9 cells assessed as reduction in EGFR phosphorylation at 10 to 1000 nM by Western blotting analysis; format: cell-based; details: dose 10-1000 nM
[18] = Toxicity against SCID-beige mouse xenografted with human MGH121 cells expressing EGFR-C797S/T790M/del19 mutant assessed as change in body weight at 75 mg/kg, po administered for 40 days and measured twice weekly; format: organism-based; details: in vivo, 960 h, time 40 day
Summary of the method: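 SCID-beige mice with subcutaneous MGH121-res2 implants were randomized to vehicle or treatment at a mean tumour volume of ~200 mm³. […] Body weight was measured twice weekly, N=6 per group.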

BaF3 [19] = details: Mus musculus, dose 10-1000 nM, time 6.0 hrs; remark: listed apart in the source
[20] = test system: Epidermal growth factor receptor (Homo sapiens), P00533 [UNDEFINED MUTATION]; details: MGH121, dose 500.0 nM, time 48.0 hrs
BaF3 [21] = experiment: Inhibition of EGFR-C797S/T790M/L858R mutant in mouse BaF3 cells assessed as inhibition of EGFR phosphorylation at 10 to 1000 nM incubated for 6 hrs by Western blotting analysis; format: cell-based; details: dose 10-1000 nM
Summary of the method: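 Ba/F3 cells expressing EGFR-L858R-series mutants treated with inhibitors for 6 h. SDS lysates quantified by BCA, run on SDS-PAGE and blotted to PVDF. Probed for phospho-EGFR (Tyr1068), total EGFR and downstream phospho-proteins.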

A-431 = experiment: Anticancer activity against human A-431 cells assessed as reduction in cell viability at IC50 concentration incubated for 72 hrs by CellTiter-Glo assay; format: functional, cell-based; summary of the method: as §2
[22] = test system: Ba/F3 EGFR-Del19/T790M/C797S; experiment: Cytotoxicity against mouse Ba/F3 EGFR-Del19/T790M/C797S cells assessed as growth inhibition at 100 nM incubated for 72 hrs in presence of panitumumab by CellTiter-Glo assay; format: functional, cell-based
[23] = test system: Epidermal growth factor receptor (Homo sapiens), P00533 [UNDEFINED MUTATION]; details: PC-9, dose 10-1000 nM; remark: listed apart in the source
BaF3 [24] = details: Mus musculus, dose 10-1000 nM
BaF3 [25] = experiment: Inhibition of EGFR-del19 mutant in mouse BaF3 cells assessed as inhibition of S6 phosphorylation at 10 to 1000 nM incubated for 6 hrs by Western blotting analysis; format: cell-based; details: dose 10-1000 nM; summary of the method: as §1
BaF3 [26] = experiment: Inhibition of EGFR-T790M/del19 mutant in mouse BaF3 cells assessed as inhibition of Akt phosphorylation at 10 to 1000 nM incubated for 6 hrs by Western blotting analysis; format: cell-based; details: dose 10-1000 nM; summary of the method: as §1
NCI-H460 [27] = experiment: Anticancer activity against KRAS-mutated human NCI-H460 cells assessed as reduction in cell viability at 1 to 10000 nM incubated for 72 hrs by CellTiter-Glo assay; format: functional, cell-based; details: dose 1-10000 nM

Sequence of Epidermal growth factor receptor (Homo sapiens), P00533 [UNDEFINED MUTATION] (P00533 whole entry, looked up, stated change not applied): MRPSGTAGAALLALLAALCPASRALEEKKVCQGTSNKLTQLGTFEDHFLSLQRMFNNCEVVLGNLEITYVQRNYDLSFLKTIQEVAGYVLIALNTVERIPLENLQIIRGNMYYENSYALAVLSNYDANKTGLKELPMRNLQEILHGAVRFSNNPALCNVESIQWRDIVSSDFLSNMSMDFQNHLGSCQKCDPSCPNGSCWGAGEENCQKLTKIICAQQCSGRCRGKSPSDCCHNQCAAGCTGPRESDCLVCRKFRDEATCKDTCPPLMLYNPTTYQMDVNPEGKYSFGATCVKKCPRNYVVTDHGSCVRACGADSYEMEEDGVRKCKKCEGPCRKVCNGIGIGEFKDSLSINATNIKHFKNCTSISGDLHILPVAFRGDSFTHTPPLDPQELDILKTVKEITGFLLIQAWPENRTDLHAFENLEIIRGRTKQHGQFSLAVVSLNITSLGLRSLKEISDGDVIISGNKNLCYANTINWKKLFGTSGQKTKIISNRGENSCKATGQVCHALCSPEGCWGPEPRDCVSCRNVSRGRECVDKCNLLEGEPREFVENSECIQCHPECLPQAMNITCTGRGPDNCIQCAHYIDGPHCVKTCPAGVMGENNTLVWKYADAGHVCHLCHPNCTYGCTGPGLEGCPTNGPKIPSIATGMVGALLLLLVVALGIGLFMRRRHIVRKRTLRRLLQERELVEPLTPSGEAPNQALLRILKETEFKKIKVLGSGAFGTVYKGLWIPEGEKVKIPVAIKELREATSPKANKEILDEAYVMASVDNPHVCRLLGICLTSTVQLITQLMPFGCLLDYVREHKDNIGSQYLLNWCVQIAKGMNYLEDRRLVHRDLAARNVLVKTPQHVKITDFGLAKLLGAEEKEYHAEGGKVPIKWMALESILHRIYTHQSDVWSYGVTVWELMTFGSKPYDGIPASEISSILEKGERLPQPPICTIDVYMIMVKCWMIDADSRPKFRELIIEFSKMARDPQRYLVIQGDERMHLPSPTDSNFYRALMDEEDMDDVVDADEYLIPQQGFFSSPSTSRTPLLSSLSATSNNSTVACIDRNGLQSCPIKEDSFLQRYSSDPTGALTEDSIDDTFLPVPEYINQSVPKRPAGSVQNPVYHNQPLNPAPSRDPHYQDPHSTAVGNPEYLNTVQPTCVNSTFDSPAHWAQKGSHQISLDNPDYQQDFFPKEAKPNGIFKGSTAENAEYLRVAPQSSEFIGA

inhibition [6]: Active | inhibition [9]: Tde | inhibition [10]: Tde | inhibition [15]: Active | inhibition [20]: Active | inhibition [23]: Active
SMILES: COc1cc(N2CCC(N3CCN(C)CC3)CC2)ccc1Nc1ncc(Cl)c(Nc2ccccc2P(C)(C)=O)n1 [BRIGATINIB]
inhibition (BaF3 [1]): Active | Activity (A549 [2]): Active | Activity (PC-9 [3]): Active | Activity (A549 [4]): Active | Activity (NCI-H460 [5]): Active | inhibition (BaF3 [7]): Active | inhibition (BaF3 [8]): Active | inhibition (BaF3 [11]): Active | inhibition (BaF3 [12]): Dose-Dependent Effect | inhibition (PC-9 [13]): Active | inhibition (BaF3 [14]): Active | Activity (PC-9 [16]): Active | inhibition (PC-9 [17]): Active | Activity [18]: Non-Toxic | inhibition (BaF3 [19]): Active | inhibition (BaF3 [21]): Active | Activity (A-431): Active | growth inhibition (GI) [22]: Active | inhibition (BaF3 [24]): Dose-Dependent Effect | inhibition (BaF3 [25]): Active | inhibition (BaF3 [26]): Active | Activity (NCI-H460 [27]): Active
